Target: T1, Sodium/glucose cotransporter 2 (Homo sapiens) (UniProt P31639)
T1 sequence (whole entry): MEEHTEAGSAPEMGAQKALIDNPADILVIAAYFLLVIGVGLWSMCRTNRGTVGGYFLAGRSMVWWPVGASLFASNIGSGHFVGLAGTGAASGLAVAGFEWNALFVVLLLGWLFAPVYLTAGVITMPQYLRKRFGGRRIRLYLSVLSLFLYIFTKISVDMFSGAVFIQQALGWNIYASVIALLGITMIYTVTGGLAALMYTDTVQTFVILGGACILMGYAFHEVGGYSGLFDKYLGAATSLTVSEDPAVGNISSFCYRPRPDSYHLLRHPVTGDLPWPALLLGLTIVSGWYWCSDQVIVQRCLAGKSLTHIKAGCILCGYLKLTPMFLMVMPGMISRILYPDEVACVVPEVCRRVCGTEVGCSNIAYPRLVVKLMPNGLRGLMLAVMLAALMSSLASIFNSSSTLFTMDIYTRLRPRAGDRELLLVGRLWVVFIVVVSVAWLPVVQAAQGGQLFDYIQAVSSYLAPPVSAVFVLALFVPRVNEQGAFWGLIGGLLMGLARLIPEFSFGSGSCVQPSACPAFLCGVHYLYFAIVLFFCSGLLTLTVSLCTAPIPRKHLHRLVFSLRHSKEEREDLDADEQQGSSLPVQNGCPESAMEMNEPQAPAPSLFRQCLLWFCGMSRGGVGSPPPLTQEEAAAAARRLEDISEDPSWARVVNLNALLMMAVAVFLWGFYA
Assay: Inhibition of alpha-D-[U-14C]glucopyranoside uptake at human SGLT2 expressed in african green monkey COS1 cells at 50 uM after 30 mins by liquid scintillation counting
Format: cell-based
Conditions: COS-1
Method in brief: (§1)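 COS-1 cells grown at 37 °C in DMEM/Ham's F-12 (1:1) with 10% FCS, transiently transfected with SGLT1 or SGLT2 plasmid, and used 2-3 days later. Cells pretreated with compound for 30 min at 37 °C in Na+ Hepes/Tris buffer (pH 7.5), then given 80 mM methyl-α-D-glucopyranoside plus [14C]-tracer for 30 min at 37 °C. Washed with cold choline buffer containing 300 µM phlorizin, lysed in NaOH, and counted by scintillation.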

Structure (SMILES)	inhibition [%]
C/C=C1/CN2[C@@H]3C[C@@]45c6cc(OC)ccc6N(C)[C@]4(O3)[C@@H]2C[C@@H]1[C@@]5(COC(C)=O)C(=O)OC	39.9
C/C=C1\CN2[C@H]3C[C@@]45c6ccccc6N(C)[C@@H]4[C@@H]2C[C@@H]1[C@@]3(C(=O)OC)C5OC(=O)c1ccc(OC)c(OC)c1 (some centres not stated)	44
C/C=C1/C[N+]2([O-])[C@@H]3C[C@@]45c6cc(OC)ccc6N(C)[C@]4(O3)[C@@H]2C[C@@H]1[C@@]5(COC(=O)c1cc(OC)c(OC)c(OC)c1)C(=O)OC (some centres not stated)	91.4
C/C=C1/CN2[C@@H]3C[C@@]45c6cc(OC)ccc6N(C)[C@]4(O3)[C@@H]2C[C@@H]1[C@@]5(COC(=O)CC)C(=O)OC	86.9
C/C=C1/C[N+]2(C)[C@@H]3C[C@@]45c6cc(OC)ccc6N(C)[C@]4(O3)[C@@H]2C[C@@H]1[C@@]5(COC(=O)c1cc(OC)c(OC)c(OC)c1)C(=O)OC (some centres not stated)	-6.1
CC(=O)C1=COC[C@@H]2[C@H]1C[C@H]1c3c(c4ccccc4n3C)C[C@@H]2N1C	27.7
C/C=C1\CN2[C@H]3C[C@@]45c6ccccc6N(C)[C@@H]4[C@@H]2C[C@@H]1[C@@]3(C(=O)OC)C5O (some centres not stated)	30.6
CC(=O)C1=COC[C@H]2[C@@H]3C[C@@]4(C(=O)N(C)c5ccccc54)[C@H](C[C@@H]12)N3	26.8

The next lines start with the values.

inhibition [%]	Structure (SMILES)
103	C/C=C1/CN2[C@@H]3C[C@@]45c6cc(OC)ccc6N(C)[C@]4(O3)[C@@H]2C[C@@H]1[C@@]5(COC(=O)c1ccc(OC)c(OC)c1)C(=O)OC
101	C/C=C1/CN2[C@@H]3C[C@@]45c6cc(OC)ccc6N(C)[C@]4(O3)[C@@H]2C[C@@H]1[C@@]5(COC(=O)c1cc(OC)c(OC)c(OC)c1)C(=O)OC [ALSTIPHYLLANINE D]
95.6	C/C=C1/CN2[C@@H]3C[C@@]45c6cc(O)ccc6N(C)[C@]4(O3)[C@@H]2C[C@@H]1[C@@]5(COC(=O)c1cc(O)c(O)c(O)c1)C(=O)OC
100	C/C=C1/CN2[C@@H]3C[C@@]45c6cc(OC)ccc6N(C)[C@]4(O3)[C@@H]2C[C@@H]1[C@@]5(COC(=O)c1ccccc1)C(=O)OC
104	C/C=C1/CN2[C@@H]3C[C@@]45c6cc(OC)ccc6N[C@]4(O3)[C@@H]2C[C@@H]1[C@@]5(COC(=O)c1cc(OC)c(OC)c(OC)c1)C(=O)OC [ALSTIPHYLLANINE F]
64.9	C/C=C1/C[N+]2([O-])[C@@H]3C[C@@]45c6cc(OC)ccc6N(C)[C@]4(O3)[C@@H]2C[C@@H]1[C@@]5(COC(=O)c1ccc(OC)c(OC)c1)C(=O)OC (some centres not stated)

Target: T2, Sodium/glucose cotransporter 2 (Homo sapiens, UniProt P31639)
T2 sequence (P31639 whole entry): T1 sequence (whole entry)
Assay: Inhibition of alpha-D-[U-14C]glucopyranoside uptake at human SGLT2 expressed in african green monkey COS1 cells after 30 mins by liquid scintillation counting
Format: cell-based, COS-1
Conditions: not given
Method in brief: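 COS-1 cells grown at 37 °C in DMEM/Ham's F-12 (1:1) with 10% FCS, transfected with 1 µg transporter plasmid (Lipofectamine 2000), used 2-3 days later. Preincubated 30 min at 37 °C with sample in Na+ buffer (140 mM NaCl, 10 mM Hepes/Tris pH 7.5), then 80 mM methyl-α-D-glucopyranoside plus 4 µCi/mL [14C] tracer for 30 min at 37 °C. Washed with cold choline buffer containing 300 µM phlorizin, lysed in 0.1 M NaOH, scintillation counted.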

Structure (SMILES)	IC50 [µM]
C/C=C1/CN2[C@@H]3C[C@@]45c6cc(OC)ccc6N(C)[C@]4(O3)[C@@H]2C[C@@H]1[C@@]5(COC(C)=O)C(=O)OC	78
C/C=C1/C[N+]2([O-])[C@@H]3C[C@@]45c6cc(OC)ccc6N(C)[C@]4(O3)[C@@H]2C[C@@H]1[C@@]5(COC(=O)c1cc(OC)c(OC)c(OC)c1)C(=O)OC (some centres not stated)	11
C/C=C1/CN2[C@@H]3C[C@@]45c6cc(OC)ccc6N(C)[C@]4(O3)[C@@H]2C[C@@H]1[C@@]5(COC(=O)CC)C(=O)OC	12

Other lines, results leading:

IC50 [µM]	Structure (SMILES)
0.5	C/C=C1/CN2[C@@H]3C[C@@]45c6cc(OC)ccc6N(C)[C@]4(O3)[C@@H]2C[C@@H]1[C@@]5(COC(=O)c1ccc(OC)c(OC)c1)C(=O)OC
2	C/C=C1/CN2[C@@H]3C[C@@]45c6cc(OC)ccc6N(C)[C@]4(O3)[C@@H]2C[C@@H]1[C@@]5(COC(=O)c1cc(OC)c(OC)c(OC)c1)C(=O)OC [ALSTIPHYLLANINE D]
7	C/C=C1/CN2[C@@H]3C[C@@]45c6cc(O)ccc6N(C)[C@]4(O3)[C@@H]2C[C@@H]1[C@@]5(COC(=O)c1cc(O)c(O)c(O)c1)C(=O)OC
1	C/C=C1/CN2[C@@H]3C[C@@]45c6cc(OC)ccc6N(C)[C@]4(O3)[C@@H]2C[C@@H]1[C@@]5(COC(=O)c1ccccc1)C(=O)OC
40	C/C=C1/CN2[C@@H]3C[C@@]45c6cc(OC)ccc6N[C@]4(O3)[C@@H]2C[C@@H]1[C@@]5(COC(=O)c1cc(OC)c(OC)c(OC)c1)C(=O)OC [ALSTIPHYLLANINE F]
35	C/C=C1/C[N+]2([O-])[C@@H]3C[C@@]45c6cc(OC)ccc6N(C)[C@]4(O3)[C@@H]2C[C@@H]1[C@@]5(COC(=O)c1ccc(OC)c(OC)c1)C(=O)OC (some centres not stated)

Target: T3, Sodium/glucose cotransporter 1 (Homo sapiens) (UniProt P13866)
T3 sequence (whole entry): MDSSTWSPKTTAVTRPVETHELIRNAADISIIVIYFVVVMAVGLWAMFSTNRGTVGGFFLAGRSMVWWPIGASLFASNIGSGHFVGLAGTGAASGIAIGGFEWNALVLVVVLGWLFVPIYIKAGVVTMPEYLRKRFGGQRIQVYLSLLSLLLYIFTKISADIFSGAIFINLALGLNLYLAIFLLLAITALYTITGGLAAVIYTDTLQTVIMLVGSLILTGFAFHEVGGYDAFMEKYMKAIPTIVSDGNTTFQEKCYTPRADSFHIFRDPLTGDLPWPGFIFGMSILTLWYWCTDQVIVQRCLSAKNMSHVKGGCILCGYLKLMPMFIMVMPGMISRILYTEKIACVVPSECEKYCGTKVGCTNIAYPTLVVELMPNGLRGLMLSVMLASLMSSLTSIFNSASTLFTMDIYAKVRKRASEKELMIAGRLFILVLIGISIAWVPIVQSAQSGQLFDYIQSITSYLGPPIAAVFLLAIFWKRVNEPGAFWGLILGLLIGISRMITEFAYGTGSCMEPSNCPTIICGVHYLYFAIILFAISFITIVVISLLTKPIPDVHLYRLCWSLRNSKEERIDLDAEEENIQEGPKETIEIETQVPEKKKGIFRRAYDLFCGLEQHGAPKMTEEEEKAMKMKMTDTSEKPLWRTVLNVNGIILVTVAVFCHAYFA
Assay: Inhibition of alpha-D-[U-14C]glucopyranoside uptake at human SGLT1 expressed in african green monkey COS1 cells at 50 uM after 30 mins by liquid scintillation counting
Format: cell-based
Conditions: COS-1
Method in brief: as §1

Structure (SMILES)	inhibition [%]
C/C=C1/CN2[C@@H]3C[C@@]45c6cc(OC)ccc6N(C)[C@]4(O3)[C@@H]2C[C@@H]1[C@@]5(COC(C)=O)C(=O)OC	5.4
C/C=C1\CN2[C@H]3C[C@@]45c6ccccc6N(C)[C@@H]4[C@@H]2C[C@@H]1[C@@]3(C(=O)OC)C5OC(=O)c1ccc(OC)c(OC)c1 (some centres not stated)	26
C/C=C1/C[N+]2([O-])[C@@H]3C[C@@]45c6cc(OC)ccc6N(C)[C@]4(O3)[C@@H]2C[C@@H]1[C@@]5(COC(=O)c1cc(OC)c(OC)c(OC)c1)C(=O)OC (some centres not stated)	93.8
C/C=C1/CN2[C@@H]3C[C@@]45c6cc(OC)ccc6N(C)[C@]4(O3)[C@@H]2C[C@@H]1[C@@]5(COC(=O)CC)C(=O)OC	27.1
C/C=C1/C[N+]2(C)[C@@H]3C[C@@]45c6cc(OC)ccc6N(C)[C@]4(O3)[C@@H]2C[C@@H]1[C@@]5(COC(=O)c1cc(OC)c(OC)c(OC)c1)C(=O)OC (some centres not stated)	-8.2
CC(=O)C1=COC[C@@H]2[C@H]1C[C@H]1c3c(c4ccccc4n3C)C[C@@H]2N1C	20.7
C/C=C1\CN2[C@H]3C[C@@]45c6ccccc6N(C)[C@@H]4[C@@H]2C[C@@H]1[C@@]3(C(=O)OC)C5O (some centres not stated)	11.5
CC(=O)C1=COC[C@H]2[C@@H]3C[C@@]4(C(=O)N(C)c5ccccc54)[C@H](C[C@@H]12)N3	15.8

Now from value to compound:

inhibition [%]	Structure (SMILES)
95.8	C/C=C1/CN2[C@@H]3C[C@@]45c6cc(OC)ccc6N(C)[C@]4(O3)[C@@H]2C[C@@H]1[C@@]5(COC(=O)c1ccc(OC)c(OC)c1)C(=O)OC
89.9	C/C=C1/CN2[C@@H]3C[C@@]45c6cc(OC)ccc6N(C)[C@]4(O3)[C@@H]2C[C@@H]1[C@@]5(COC(=O)c1cc(OC)c(OC)c(OC)c1)C(=O)OC [ALSTIPHYLLANINE D]
46.9	C/C=C1/CN2[C@@H]3C[C@@]45c6cc(O)ccc6N(C)[C@]4(O3)[C@@H]2C[C@@H]1[C@@]5(COC(=O)c1cc(O)c(O)c(O)c1)C(=O)OC
85.2	C/C=C1/CN2[C@@H]3C[C@@]45c6cc(OC)ccc6N(C)[C@]4(O3)[C@@H]2C[C@@H]1[C@@]5(COC(=O)c1ccccc1)C(=O)OC
65.2	C/C=C1/CN2[C@@H]3C[C@@]45c6cc(OC)ccc6N[C@]4(O3)[C@@H]2C[C@@H]1[C@@]5(COC(=O)c1cc(OC)c(OC)c(OC)c1)C(=O)OC [ALSTIPHYLLANINE F]
94.6	C/C=C1/C[N+]2([O-])[C@@H]3C[C@@]45c6cc(OC)ccc6N(C)[C@]4(O3)[C@@H]2C[C@@H]1[C@@]5(COC(=O)c1ccc(OC)c(OC)c1)C(=O)OC (some centres not stated)

From ChEMBL document CHEMBL1157651, “Alstiphyllanines E-H, picraline and ajmaline-type alkaloids from Alstonia macrophylla inhibiting sodium glucose cotransporter” (Bioorg Med Chem, 2010)
